Test results reported in ChEMBL document CHEMBL3875163, “Novel urea and bis-urea primaquine derivatives with hydroxyphenyl or halogenphenyl substituents: Synthesis and biological evaluation” (Eur J Med Chem, 2016).
In brackets after ≈: the same amount, converted by molar mass.

How the values were obtained:
[1] = Cytotoxicity against HEK cells assessed as reduction in cell viability at 12.5 to 200 ug/ml after 24 hrs by MTT assay; type: toxicity, cell-based; conditions: human, hek293, 24 h
How it was run: (§1)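 HEK 293 cells, 5 × 10^3 per well, treated next day for 24 h with compound (range within 200 to 1.5625 µg/ml). MTT 0.5 mg/ml in DMEM/10% FBS, 4 h at 37 °C, 5% CO2; formazan in DMSO, A570. Viability as percent of untreated control; triplicates, three independent experiments.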

[2] = tested on: Staphylococcus aureus; assay: Antibacterial activity against methicillin resistant Staphylococcus aureus MFBF 10682 after 18 hrs by serial microdilution broth assay; type: functional; conditions: MFBF 10682, 18 h
How it was run: (§2)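 EUCAST-based broth microdilution in Mueller-Hinton broth. Glycerol stock cultures grown in trypticase soy broth 18 h at 37 °C; inoculum in PBS pH 7.4 at 0.5 McFarland, diluted 1:10 in broth. Compounds from DMSO stocks, 1000 to 0.78125 µg/ml; 18 h aerobic, 35 °C, dark. TTC 0.5 mg/ml added, 3 h, then HCl/isopropanol, A490. MIC = lowest concentration giving 50% inhibition vs untreated; duplicates, averaged.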

[3] = tested on: Glycine max; assay: Inhibition of soybean LOX assessed as reduction in conversion of sodium linoleate to 13-hydroperoxylinoleic acid at 1 x 10^-4 M relative to control
How it was run: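 Soybean lipoxygenase incubated at room temperature with sodium linoleate (0.1 mM) and test compound (DMSO stocks); formation of 13-hydroperoxylinoleic acid read at 234 nm. Single-point screening at 1 × 10^-4 M; IC50 from several concentrations. At least triplicate.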

[4] = Growth inhibition of human MCF7 cells after 72 hrs by MTT assay; type: functional, cell-based; conditions: MCF7, 72 h
How it was run: (§3)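 Modified NCI DTP protocol: cells in DMEM with 10% FBS, 2 mM glutamine, antibiotics, 37 °C, 5% CO2; seeded 1 × 10^4 to 3 × 10^4 cells/ml on day 0, exposed to five 10-fold dilutions (10^-8 to 10^-4 M) for 72 h; solvent control. MTT read-out; quadruplicate points in three experiments; IC50 by linear regression of growth percentages bracketing 50%.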

[5] = tested on: Staphylococcus aureus; assay: Antibacterial activity against methicillin sensitive Staphylococcus aureus ATCC 25923 after 18 hrs by serial microdilution broth assay; type: functional; conditions: ATCC 25923, 18 h; how it was run: as §2
[6] = Growth inhibition of human HeLa cells after 72 hrs by MTT assay; type: functional, cell-based
[7] = tested on: Bacillus pumilus; assay: Antibacterial activity against Bacillus pumilus NCTC 8241 after 18 hrs by serial microdilution broth assay; type: functional; conditions: NCTC 8241, 18 h
How it was run: (§4)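 Broth microdilution MIC per EUCAST for aerobic bacteria in Mueller-Hinton broth, serial dilution 1000 to 0.78125 µg/ml from 10 mg/ml DMSO stocks. Inoculum from trypticase soy broth cultures (18 h, 37 °C), set to 0.5 McFarland in PBS pH 7.4, diluted 1:10. 18 h aerobic incubation at 35 °C in dark, then TTC 0.5 mg/ml for 3 h, HCl-isopropanol, A490. MIC = lowest concentration giving 50% inhibition versus untreated; duplicates.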

[8] = Antioxidant activity assessed as DPPH radical scavenging activity at 100 uM after 60 mins relative to control; type: functional
How it was run: (§5)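 Compound in DMSO added to DPPH in absolute ethanol, 0.1 mM final; absorbance at 517 nm after 20 and 60 min at room temperature. At least triplicate.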

[9] = tested on: Pseudomonas aeruginosa; assay: Antibacterial activity against multi-drug resistant Pseudomonas aeruginosa MFBF after 18 hrs by serial microdilution broth assay; type: functional; how it was run: as §2
[10] = tested on: Enterococcus faecalis; assay: Antibacterial activity against vancomycin resistant Enterococcus faecalis MFBF 11419 after 18 hrs by serial microdilution broth assay; type: functional; conditions: MFBF 11419, 18 h; how it was run: as §2
[11] = Antioxidant activity assessed as DPPH radical scavenging activity at 100 uM after 20 mins relative to control; type: functional; how it was run: as §5
[12] = tested on: Pseudomonas aeruginosa; assay: Antibacterial activity against Pseudomonas aeruginosa ATCC 9027 after 18 hrs by serial microdilution broth assay; type: functional; conditions: ATCC 9027, 18 h; how it was run: as §2
[13] = tested on: Candida albicans; assay: Antifungal activity against Candida albicans ATCC 90028 after 18 hrs by serial microdilution broth assay; type: functional; conditions: ATCC 90028, 18 h
How it was run: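 Yeast microdilution in RPMI 1640 with glutamine plus 2% glucose, 1000 to 0.78125 µg/ml from 10 mg/ml DMSO stocks. Growth read with XTT (10 mg/ml) mixed 7:1 with menadione (1 mg/ml in acetone), absorbance at 540 nm. MIC taken as lowest concentration giving 50% growth inhibition versus untreated cells; tests in duplicate.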

[14] = Growth inhibition of human SW620 cells after 72 hrs by MTT assay; type: functional, cell-based; conditions: SW-620, 72 h; how it was run: as §3
[15] = Growth inhibition of human NCI-H460 cells after 72 hrs by MTT assay; type: functional, cell-based; conditions: NCI-H460, 72 h; how it was run: as §3
[16] = tested on: Escherichia coli; assay: Antibacterial activity against Escherichia coli ATCC 10535 after 18 hrs by serial microdilution broth assay; type: functional; conditions: ATCC 10535, 18 h; how it was run: as §4
[17] = Antioxidant activity assessed as inhibition of AAPH-induced linoleic acid lipid peroxidation at 1 x 10^-4 M by UV-absorbance method relative to control; type: functional
How it was run: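 Linoleic acid peroxidation: 16 mM sodium linoleate dispersion in 0.05 M phosphate buffer pH 7.4 at 37 °C under air, initiated by AAPH (40 mM solution); compound at 1 × 10^-4 M; oxidation followed at 234 nm. At least triplicate.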

[18] = tested on: Staphylococcus aureus; assay: Antibacterial activity against Staphylococcus aureus ATCC 6538 after 18 hrs by serial microdilution broth assay; type: functional; conditions: ATCC 6538, 18 h; how it was run: as §4
[19] = tested on: Staphylococcus aureus; assay: Antibacterial activity against methicillin sensitive Staphylococcus aureus ATCC 25213 after 18 hrs by serial microdilution broth assay; type: functional; conditions: ATCC 25213, 18 h; how it was run: as §4
[20] = Growth inhibition of human CEM cells after 72 hrs by MTT assay; type: functional, cell-based; conditions: CCRF-CEM
[21] = Growth inhibition of human MIAPaCa2 cells after 72 hrs by MTT assay; type: functional, cell-based; conditions: MIA PaCa-2, 72 h
[22] = tested on: Bacillus spizizenii; assay: Antibacterial activity against Bacillus subtilis ATCC 6633 after 18 hrs by serial microdilution broth assay; type: functional; conditions: ATCC 6633, 18 h; how it was run: as §4
[23] = tested on: Pseudomonas aeruginosa; assay: Antibacterial activity against Pseudomonas aeruginosa ATCC 27853 after 18 hrs by serial microdilution broth assay; type: functional; conditions: ATCC 27853, 18 h; how it was run: as §4
[24] = tested on: Enterococcus faecalis; assay: Antibacterial activity against vancomycin susceptible Enterococcus faecalis ATCC 29212 after 18 hrs by serial microdilution broth assay; type: functional; conditions: ATCC 29212, 18 h; how it was run: as §4
[25] = Growth inhibition of mouse L1210 cells after 72 hrs by MTT assay; type: functional, cell-based; conditions: L1210, 72 h
[26] = Growth inhibition of human Molt4/C8 cells after 72 hrs by MTT assay; type: functional, cell-based; conditions: MOLT-4, 72 h
[27] = tested on: Staphylococcus aureus; assay: Antibacterial activity against methicillin resistant Staphylococcus aureus MFBF 10679 after 18 hrs by serial microdilution broth assay; type: functional; conditions: MFBF 10679, 18 h; how it was run: as §2
[28] = tested on: Bacillus cereus; assay: Antibacterial activity against Bacillus cereus ATCC 11778 after 18 hrs by serial microdilution broth assay; type: functional; conditions: ATCC 11778, 18 h; how it was run: as §4
[29] = Hemolytic activity against human RBC at 100 ug/ml after 1 hr relative to control; type: ADME, cell-based, Erythrocyte; conditions: red blood cells (RBC), read-out: Activity
[30] = Growth inhibition of human MCF7 cells by alamar blue assay; type: functional
[31] = Cytotoxicity against HEK cells assessed as reduction in cell viability at 6.25 to 100 ug/ml after 24 hrs by MTT assay; type: toxicity, cell-based; conditions: human, hek293, 24 h; how it was run: as §1

With `COc1cc(NC(C)CCCNC(=O)Nc2ccc(C(F)(F)F)cc2)c2ncccc2c1` (centres undefined) as the compound, how does the Activity [1] read?
Its Activity is “Non-Toxic”.

And the MIC50 [2]?
Its MIC50 is over 100 µg/mL.

And the inhibition [3]?
Its inhibition is 22.4%.

What about the IC50 [4] of the same compound?
The IC50 was 1.9 µM.

What about the MIC50 [5] of the same compound?
Its MIC50 is 35 µg/mL (≈ 78.4 µM).

And the IC50 [6]?
Its IC50 is 8.3 µM.

What about the MIC50 [7] of the same compound?
The MIC50 was over 100 µg/mL.

What about the Activity [8] of the same compound?
Its Activity is 36.4%.

What about the MIC50 [9] of the same compound?
Its MIC50 is 150 µg/mL (≈ 336 µM).

What about the MIC50 [10] of the same compound?
The MIC50 was over 100 µg/mL.

What about the Activity [11] of the same compound?
Its Activity is 38.9%.

What about the MIC50 [12] of the same compound?
The MIC50 was 100 µg/mL (≈ 224 µM).

And the MIC50 [13]?
Its MIC50 is over 100 µg/mL.

What about the IC50 [14] of the same compound?
Its IC50 is 22 µM.

What about the IC50 [15] of the same compound?
The IC50 was 24 µM.

And the MIC50 [16]?
Its MIC50 is over 100 µg/mL.

And the inhibition [17]?
The inhibition was 67%.

What about the MIC50 [18] of the same compound?
The MIC50 was 25 µg/mL (≈ 56 µM).

And the MIC50 [19]?
The MIC50 was 50 µg/mL (≈ 112 µM).

What about the IC50 [20] of the same compound?
Its IC50 is 14 µM.

What about the IC50 [21] of the same compound?
Its IC50 is 8.4 µM.

What about the MIC50 [22] of the same compound?
The MIC50 was over 100 µg/mL.

What about the MIC50 [23] of the same compound?
Its MIC50 is 25 µg/mL (≈ 56 µM).

What about the MIC50 [24] of the same compound?
The MIC50 was over 100 µg/mL.

And the IC50 [25]?
Its IC50 is 7.4 µM.

What about the IC50 [26] of the same compound?
Its IC50 is 20 µM.

And the MIC50 [27]?
Its MIC50 is over 100 µg/mL.

And the MIC50 [28]?
The MIC50 was over 100 µg/mL.

What about the hemolysis at 1 h, 100 ug/ml [29] of the same compound?
Its hemolysis at 1 h, 100 ug/ml is 7.85%.

Which IC95 [30] does the source give for `COc1cccc2c1C(=O)c1c(O)c3c(c(O)c1C2=O)C[C@@](O)(C(=O)CO)C[C@@H]3O[C@H]1C[C@H](N)[C@H](O)[C@H](C)O1` [DOXORUBICIN] here?
Its IC95 is 1 µM.

For `COc1cc(NC(C)CCCNC(=O)Nc2cccc(O)c2)c2ncccc2c1` (centres undefined), which MIC50 [2] is on record?
The MIC50 was 50 µg/mL (≈ 127 µM).

And the inhibition [3]?
The inhibition was 50.8%.

What about the IC50 [4] of the same compound?
The IC50 was 11 µM.

What about the MIC50 [5] of the same compound?
The MIC50 was 50 µg/mL (≈ 127 µM).

What about the IC50 [6] of the same compound?
The IC50 was 48 µM.

What about the MIC50 [7] of the same compound?
The MIC50 was 12.5 µg/mL (≈ 31.7 µM).

And the Activity [8]?
The Activity was 52.3%.

And the Activity [31]?
Its Activity is “Non-Toxic”.

And the MIC50 [9]?
Its MIC50 is 100 µg/mL (≈ 254 µM).

And the MIC50 [10]?
The MIC50 was over 100 µg/mL.

And the Activity [11]?
Its Activity is 48.6%.

What about the MIC50 [12] of the same compound?
The MIC50 was 100 µg/mL (≈ 254 µM).

And the MIC50 [13]?
Its MIC50 is over 100 µg/mL.

What about the IC50 [14] of the same compound?
Its IC50 is 27 µM.

What about the IC50 [15] of the same compound?
Its IC50 is 25 µM.

And the MIC50 [16]?
The MIC50 was 100 µg/mL (≈ 254 µM).

What about the inhibition [17] of the same compound?
Its inhibition is 66.9%.

And the MIC50 [18]?
The MIC50 was 20 µg/mL (≈ 50.7 µM).

What about the MIC50 [19] of the same compound?
The MIC50 was 50 µg/mL (≈ 127 µM).

What about the IC50 [20] of the same compound?
The IC50 was 32 µM.

What about the IC50 [21] of the same compound?
The IC50 was 46 µM.

And the MIC50 [22]?
The MIC50 was 50 µg/mL (≈ 127 µM).

What about the MIC50 [23] of the same compound?
Its MIC50 is 50 µg/mL (≈ 127 µM).

What about the MIC50 [24] of the same compound?
Its MIC50 is over 100 µg/mL.

What about the IC50 [25] of the same compound?
The IC50 was 25 µM.

And the IC50 [26]?
The IC50 was 24 µM.

What about the MIC50 [27] of the same compound?
Its MIC50 is 100 µg/mL (≈ 254 µM).

And the MIC50 [28]?
The MIC50 was 50 µg/mL (≈ 127 µM).

And the hemolysis at 1 h, 100 ug/ml [29]?
The hemolysis at 1 h, 100 ug/ml was under 1%.
